From ChEMBL document CHEMBL1687933, “Synthesis and pharmacological evaluation of fluorine-containing D₃ dopamine receptor ligands” (J Med Chem, 2011)

Key:
D(3) dopamine receptor = D(3) dopamine receptor (Homo sapiens, UniProt P35462); assay: Displacement of [125I]-IABN from human D3 receptor transfected in human HEK 293 cells by gamma-counting; type: cell-based, HEK293
Procedure, shortened: (§1)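 Nonspecific binding defined with 20 µM (+)-butaclamol. Inhibitor spans 5 log units at two points per decade, in triplicate. Filtration and gamma counting. One-site IC50 converted to Ki by Cheng–Prusoff. At least three independent experiments.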

D(2) dopamine receptor = D(2) dopamine receptor (Homo sapiens, UniProt P14416); assay: Displacement of [125I]-IABN from human D2 receptor transfected in human HEK 293 cells by gamma-counting; type: cell-based, HEK293; procedure, shortened: as §1
[1] = Partition coefficient, log P of the compound; type: physicochemical; conditions: octanol/water
D(4) dopamine receptor = biological target: T1, D(4) dopamine receptor (Homo sapiens, UniProt P21917); assay: Binding affinity to human D4 receptor transfected in human HEK293 cells by gamma-counting; type: cell-based; procedure, shortened: as §1
T1 sequence (P21917 whole entry): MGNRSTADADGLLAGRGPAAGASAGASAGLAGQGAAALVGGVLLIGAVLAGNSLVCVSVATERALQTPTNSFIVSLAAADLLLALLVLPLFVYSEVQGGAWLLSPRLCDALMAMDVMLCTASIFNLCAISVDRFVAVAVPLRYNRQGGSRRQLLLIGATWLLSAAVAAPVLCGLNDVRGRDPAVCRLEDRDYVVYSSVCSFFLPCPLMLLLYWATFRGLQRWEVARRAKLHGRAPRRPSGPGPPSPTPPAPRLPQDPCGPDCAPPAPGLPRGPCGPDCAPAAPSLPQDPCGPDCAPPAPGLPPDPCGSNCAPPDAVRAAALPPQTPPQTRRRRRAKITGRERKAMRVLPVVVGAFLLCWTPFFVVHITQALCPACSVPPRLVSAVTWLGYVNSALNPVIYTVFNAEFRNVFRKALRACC

[2] = biological target: Sigma non-opioid intracellular receptor 1 (Cavia porcellus, UniProt Q60492); assay: Displacement of [3H]-pentazocine from guinea pig sigma1 receptor by liquid scintillation counting
Procedure, shortened: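 Guinea pig brain membranes (~300 µg protein) incubated with ~5 nM (+)-[3H]-pentazocine for 90 min at room temperature in Tris-HCl/NaCl/EDTA pH 7.4. […] Filtration and scintillation counting. IC50 taken from a one-site fit.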

Homo sapiens = organism: Homo sapiens; assay: Selectivity ratio of Ki for human D2 receptor to Ki for human D3 receptor
Procedure, shortened: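 Selectivity index is Ki(D2)/Ki(D3). Both Ki values come from [125I]IABN competition on membranes of HEK 293 cells stably expressing the human receptor. Incubation was 60 min at 37°C at pH 7.5, with Cheng–Prusoff correction.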

Sequence of D(2) dopamine receptor (P14416 whole entry): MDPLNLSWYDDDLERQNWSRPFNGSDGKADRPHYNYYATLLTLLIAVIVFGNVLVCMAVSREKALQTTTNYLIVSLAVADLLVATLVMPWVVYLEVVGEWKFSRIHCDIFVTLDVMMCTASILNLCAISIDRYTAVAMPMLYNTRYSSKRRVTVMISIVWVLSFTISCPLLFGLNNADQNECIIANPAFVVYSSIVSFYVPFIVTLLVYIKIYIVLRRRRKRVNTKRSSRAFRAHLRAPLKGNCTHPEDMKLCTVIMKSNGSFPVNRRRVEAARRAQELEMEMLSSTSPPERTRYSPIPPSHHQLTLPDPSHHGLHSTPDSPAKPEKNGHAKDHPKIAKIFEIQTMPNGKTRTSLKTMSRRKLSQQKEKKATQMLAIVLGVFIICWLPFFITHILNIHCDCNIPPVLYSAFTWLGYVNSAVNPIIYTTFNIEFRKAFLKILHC
Sequence of Sigma non-opioid intracellular receptor 1 (Q60492 whole entry): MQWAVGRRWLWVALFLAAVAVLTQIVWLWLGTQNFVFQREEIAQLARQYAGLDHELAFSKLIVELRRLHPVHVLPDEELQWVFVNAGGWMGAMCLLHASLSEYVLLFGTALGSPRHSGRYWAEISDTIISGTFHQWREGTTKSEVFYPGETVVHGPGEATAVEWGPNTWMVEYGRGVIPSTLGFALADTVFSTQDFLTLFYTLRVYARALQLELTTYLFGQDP
Sequence of D(3) dopamine receptor (P35462 whole entry): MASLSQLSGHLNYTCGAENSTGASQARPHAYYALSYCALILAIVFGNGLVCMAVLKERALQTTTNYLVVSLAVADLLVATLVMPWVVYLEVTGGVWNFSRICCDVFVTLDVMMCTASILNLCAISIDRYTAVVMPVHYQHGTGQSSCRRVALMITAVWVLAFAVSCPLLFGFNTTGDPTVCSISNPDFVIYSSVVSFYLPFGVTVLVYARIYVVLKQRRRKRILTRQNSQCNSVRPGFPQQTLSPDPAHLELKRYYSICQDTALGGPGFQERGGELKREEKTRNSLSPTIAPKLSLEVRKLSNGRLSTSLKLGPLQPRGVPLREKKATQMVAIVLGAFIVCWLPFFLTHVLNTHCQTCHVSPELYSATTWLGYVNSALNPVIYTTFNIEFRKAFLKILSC

| Ki (D(3) dopamine receptor) | Ki (D(2) dopamine receptor) | logP [1] | Ki (D(4) dopamine receptor) | Ki [2] | Ratio Ki (Homo sapiens) | Structure (SMILES) |
| --- | --- | --- | --- | --- | --- | --- |
| 2.5 nM | 14.2 nM | 3.34 |  |  |  | O=C(NCCCCN1CCN(c2ccccc2OCCF)CC1)c1ccc(OCCOCCF)cc1 |
|  |  | 4.67 | 246 nM | 20900 nM |  | O=C(NCCCCN1CCN(c2ccccc2OCCF)CC1)c1ccc(-c2ccsc2)cc1 |
| 24.9 nM | 131 nM | 3.43 |  |  | 5.2 | COc1ccccc1N1CCN(C/C=C/CNC(=O)c2ccc(CCF)cc2)CC1 |
| 13.6 nM | 13.4 nM | 4.49 |  |  | 1 | COc1ccccc1N1CCN(C/C=C/CNC(=O)c2cc(Br)ccc2OCCF)CC1 |
| 3.6 nM | 35.2 nM | 3.83 |  |  | 9.8 | CN(C)c1ccc(C(=O)NC/C=C/CN2CCN(c3ccccc3OCCF)CC2)cc1 |
| 0.8 nM | 34.4 nM | 3.09 | 896 nM | 1260 nM | 43 | COc1ccccc1N1CCN(CCCCNC(=O)c2ccc(N(C)C)cc2)CC1 |
| 18.2 nM | 59.2 nM | 3.16 |  |  | 3.3 | COc1ccccc1N1CCN(C/C=C/CNC(=O)c2ccc(OCCOCCF)cc2)CC1 |
| 4.2 nM | 52 nM | 2.72 | 2100 nM | 4870 nM | 12.2 | COc1ccccc1N1CCN(CCCCNC(=O)c2ccc(OCCOCCOCCF)cc2)CC1 |
| 6.2 nM | 55.3 nM | 3.55 |  |  | 8.9 | COc1ccccc1N1CCN(C/C=C/CNC(=O)c2ccc(OCCF)cc2)CC1 |
| 19.6 nM | 64.8 nM | 3.41 |  |  | 3.3 | O=C(NC/C=C/CN1CCN(c2ccccc2OCCF)CC1)c1ccc(OCCOCCF)cc1 |
| 10.9 nM | 13.2 nM | 4.73 |  |  | 1.2 | COc1ccccc1N1CCN(C/C=C/CNC(=O)c2cc(I)ccc2OCCF)CC1 |
| 2.4 nM | 54.5 nM | 2.94 | 804 nM | 3540 nM |  | COc1ccccc1N1CCN(CCCCNC(=O)c2ccc(CCF)cc2)CC1 |
| 1.1 nM | 17.7 nM | 3.61 | 890 nM | 7200 nM | 16.1 | O=C(NC/C=C/CN1CCN(c2ccccc2OCCF)CC1)c1ccc(CCF)cc1 |
| 6.2 nM |  | 3.08 |  |  |  | COc1ccccc1N1CCN(CCCCNC(=O)c2ccc(OCCOCCF)cc2)CC1 |
| 18.5 nM | 17.8 nM | 3.66 |  |  | 1 | COc1ccccc1N1CCN(C/C=C/CNC(=O)c2cc(C)ccc2OCCF)CC1 |
| 1.1 nM | 70.5 nM | 4.74 | 182 nM | 7780 nM | 64 | O=C(NC/C=C/CN1CCN(c2ccccc2OCCF)CC1)c1ccc(-c2ccsc2)cc1 |
| 1.1 nM | 27.1 nM | 3.48 | 1400 nM | 4780 nM | 25 | COc1ccccc1N1CCN(CCCCNC(=O)c2ccc(OCCF)cc2)CC1 |
| 0.65 nM | 15.1 nM | 3.75 | 890 nM | 1960 nM |  | CN(C)c1ccc(C(=O)NCCCCN2CCN(c3ccccc3OCCF)CC2)cc1 |
| 8.4 nM | 37.9 nM | 3.81 |  |  | 4.5 | O=C(NC/C=C/CN1CCN(c2ccccc2OCCF)CC1)c1ccc(OCCF)cc1 |
| 6.9 nM | 21.4 nM | 3.68 |  |  | 3.1 | O=C(NCCCCN1CCN(c2ccccc2OCCF)CC1)c1ccc(CCF)cc1 |
| 13.8 nM | 57.6 nM | 4.15 |  |  | 4.2 | COc1ccccc1N1CCN(C/C=C/CNC(=O)c2cc(Br)cc(OC)c2OCCF)CC1 |
| 5.2 nM | 31.7 nM | 2.98 |  |  | 6.1 | O=C(NCCCCN1CCN(c2ccccc2OCCF)CC1)c1ccc(OCCOCCOCCF)cc1 |
| 0.52 nM | 15.1 nM | 3.73 | 990 nM | 4360 nM |  | O=C(NCCCCN1CCN(c2ccccc2OCCF)CC1)c1ccc(OCCF)cc1 |
